Compound activity (PubChem BioAssay)
iPSC survival up – hiPSC single-cell survival enhancement | ATPlite luminescence; 100% = ROCK inhibitor wells, 0% = DMSO | survival enhancement, % at 20 µM | actives 0.044% (n = 360,000) | AID 602274; in the data active = survival enhancement above about 18%;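 also: cells exposed to compounds for 16 hours before the ATP read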
CRFR2-BP antag – antagonists of CRF-binding protein/CRF-R2 receptor complex; HEK293 CRF-R2/CRF-BP, CRF-induced calcium fluorescence; inhibition, % at 11.8 µM; actives 0.59% (n = 350,000); AID 588475;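 active = inhibition of the ligand-induced calcium signal above about 50% at the single tested concentration, limit read from the data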
beta cell repl – inducers of beta-cell replication in MIN6 cells; proliferation, % at 10 µM; actives 0.29% (n = 330,000); AID 2380; MIN6 cells proliferation, ATPlite luminescence, 48 h; cells starved in 0.2% serum; 100% = growth in 10% serum;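 active = compounds whose signal lies at least 3.5 SD above the mean of all wells on their plate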;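 also: 0% = DMSO-treated cells in low-serum medium and 100% = 10% serum control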
Cardio protect – protects H9c2 cardiomyocytes from peroxide injury. protection from H2O2 cell death, % at 20 µM. AID 588492. H2O2 injury protection, ATPLite, 2 h. actives 0.63% (n = 360,000);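 active = compounds giving at least 50% protection of heart cells from peroxide-induced death in the single-dose screen, raw or plate-pattern-corrected value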;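 also: 0% = DMSO wells with peroxide and 100% = DMSO wells without peroxide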
UCH37 DUB inh – inhibitors of human deubiquitinating enzyme UCH37. inhibition, % (concentration not given with the values). purified proteasome/UCH37, Ub-AMC cleavage fluorescence. actives 0.33% (n = 330,000). AID 588478;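 active = mean inhibition over replicate wells above about 20%, limit read from the data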;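 also: 0% = compound-free wells with enzyme and 100% = wells lacking proteasome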
Target sequence (Q9Y5K5 whole entry, looked up): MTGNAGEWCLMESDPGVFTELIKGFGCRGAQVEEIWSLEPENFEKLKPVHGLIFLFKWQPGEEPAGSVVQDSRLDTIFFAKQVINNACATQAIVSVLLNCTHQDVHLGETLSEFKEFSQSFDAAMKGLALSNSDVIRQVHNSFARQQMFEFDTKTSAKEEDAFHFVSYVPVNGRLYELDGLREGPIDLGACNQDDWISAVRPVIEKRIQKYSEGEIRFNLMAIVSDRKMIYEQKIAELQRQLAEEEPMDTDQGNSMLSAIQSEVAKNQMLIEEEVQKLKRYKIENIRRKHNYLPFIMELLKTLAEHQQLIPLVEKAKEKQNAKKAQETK
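assay system = human UCH37 enzyme supplied as purified proteasome complex | amount = proteasome at 0.15 nM in the dispensed enzyme solution | schedule = 30 min compound-proteasome preincubation then 25 min substrate reaction, room temperature | measured by = fluorescence, ex 355 nm, em 460 nm | benchmarks = no-proteasome wells (full inhibition) and compound-free wells (no inhibition)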
CRFBP-R2 agonist – agonists of human CRF-binding protein/CRF-R2 receptor complex; actives 0.46% (n = 350,000); activation, % at 13.2 µM; AID 588473; HEK293 CRF-R2/CRF-BP, calcium dye fluorescence (FLIPR); percent of saturating CRF peptide response;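 active = activation of at least 50%, plus an integration ratio under a set limit after plate pattern correction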;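 also: plate controls were neutral control wells without compound for no effect and CRF at EC100 for full effect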
An asterisk follows results filed as active. The list is not random: actives were taken first. Their share in the collection is about 2.1%.

What do the screens show for `CC1CCCC(C)N1C(=O)CSc1nc2ccccc2c(=O)[nH]1` (stereo unspecified)?
iPSC survival up: 0; CRFR2-BP antag: -2; beta cell repl: -4; Cardio protect: 70*; UCH37 DUB inh: 2; CRFBP-R2 agonist: 1

How did CCSc1nnc(NC(=O)C2Cc3ccccc3CN2S(=O)(=O)CC)s1 (stereo unspecified) do in these assays?
iPSC survival up: -3; CRFR2-BP antag: -13; beta cell repl: -1; Cardio protect: 64*; UCH37 DUB inh: 5; CRFBP-R2 agonist: 0

What do the screens show for `O=C(NNC(=O)c1cccs1)c1cccnc1`?
iPSC survival up: 0; CRFR2-BP antag: 6; beta cell repl: 1; Cardio protect: 3; UCH37 DUB inh: 6; CRFBP-R2 agonist: -1

How did COc1cc(C=NNC(N)=O)cc(Br)c1OCc1ccccc1C do in these assays?
UCH37 DUB inh: 0

Results for COc1ccc(-c2csc(NC(=O)CN3C(=O)C4CC=CCC4C3=O)n2)cc1 (stereo unspecified) ?
iPSC survival up: -1; CRFR2-BP antag: -11; beta cell repl: -3; Cardio protect: -8; UCH37 DUB inh: 4; CRFBP-R2 agonist: 0

Results for CSc1ccccc1NC(=O)COC(=O)c1c[nH]c(=O)[nH]c1=O ?
iPSC survival up: 1; CRFR2-BP antag: -60; beta cell repl: -3; Cardio protect: -5; UCH37 DUB inh: 1; CRFBP-R2 agonist: 112*

How did O=C(Nc1ncc(Cc2ccc(Cl)cc2Cl)s1)c1ccc([N+](=O)[O-])cc1 do in these assays?
iPSC survival up: 0; CRFR2-BP antag: -172; beta cell repl: -3; Cardio protect: -1; UCH37 DUB inh: 1; CRFBP-R2 agonist: 74*

How did Cc1cc(NC(=NS(=O)(=O)c2ccc(F)cc2F)c2ccccc2)no1 do in these assays?
UCH37 DUB inh: -1

How did COc1ccc(NC(=O)Nc2ccc3c(c2)OCO3)c(C)c1 do in these assays?
iPSC survival up: 0; CRFR2-BP antag: 53*; beta cell repl: 0; Cardio protect: -3; UCH37 DUB inh: 1; CRFBP-R2 agonist: -1

How did Cc1ccc(CNC(=O)c2ccc3c(=O)c(O)c(-c4ccc(C)cc4)[nH]c3c2)cc1 do in these assays?
iPSC survival up: -2; CRFR2-BP antag: 3; beta cell repl: -8; Cardio protect: 59*; UCH37 DUB inh: -7; CRFBP-R2 agonist: 15

What do the screens show for `S=c1[nH]nc(-c2cccnc2)n1C1CCCCC1`?
iPSC survival up: 0; CRFR2-BP antag: 6; beta cell repl: 0; Cardio protect: 3; UCH37 DUB inh: 0; CRFBP-R2 agonist: 1

What do the screens show for `COc1ccc(C2=NN(C(=O)CCC(=O)O)C(c3ccc(OC)c(OC)c3)C2)cc1` (stereo unspecified)?
iPSC survival up: 1; CRFR2-BP antag: 0; beta cell repl: -4; Cardio protect: -1; UCH37 DUB inh: 2; CRFBP-R2 agonist: 5

What do the screens show for `C/C=C/C=NNc1nc(-c2ccc([N+](=O)[O-])cc2)cs1`?
UCH37 DUB inh: 7

What do the screens show for `CC1=Nc2ccccc2/C1=C\c1nc(-c2ccc(C(F)(F)F)cc2)oc1O`?
iPSC survival up: -1; CRFR2-BP antag: -205; beta cell repl: -6; Cardio protect: -3; UCH37 DUB inh: 7; CRFBP-R2 agonist: 121*

How did Cc1ccc(NC(=O)CC2S/C(=N/N=C3CCCc4ccccc43)NC2=O)cc1 (stereo unspecified) do in these assays?
UCH37 DUB inh: 5

Results for COc1ccc(-c2nc3c(c(SCC(=O)Nc4cccc(O)c4)n2)Cc2c(CO)cnc(C)c2O3)cc1 ?
iPSC survival up: 0; CRFR2-BP antag: -4; beta cell repl: 0; Cardio protect: 66*; UCH37 DUB inh: 4; CRFBP-R2 agonist: 2

Results for CC/C(=N\OC(=O)c1ccc(OC(C)C)cc1)c1ccc(C)cc1 ?
iPSC survival up: -3; CRFR2-BP antag: 7; beta cell repl: -3; Cardio protect: -15; CRFBP-R2 agonist: 4

Results for O=C1NC(=O)/C(=C/c2cccc3ccccc23)S1 ?
iPSC survival up: 1; CRFR2-BP antag: 11; beta cell repl: -4; Cardio protect: -7; UCH37 DUB inh: 8; CRFBP-R2 agonist: -2

How did COc1ccc(/C(C)=N/NC(=O)c2cccc(S(=O)(=O)N3CCCC3)c2)c(O)c1 do in these assays?
iPSC survival up: 1; beta cell repl: -7; Cardio protect: 70*

What do the screens show for `Cc1ccsc1C=NNC(=S)NCCc1ccccc1`?
UCH37 DUB inh: 1

How did O=CNc1cc(-c2ccc(C(=O)NC3CC3)cc2)cn2c(-c3ccc(F)c(Cl)c3)cnc12 do in these assays?
iPSC survival up: 1; Cardio protect: 60*

How did CCC1OC2(C)OC(=N)C1(C#N)C(C#N)(C#N)C2c1ccccc1 (stereo unspecified) do in these assays?
iPSC survival up: 0; CRFR2-BP antag: -20; beta cell repl: 0; Cardio protect: 7; UCH37 DUB inh: -88; CRFBP-R2 agonist: 28

What do the screens show for `CN(C)/C=C1\C=C2C(=O)c3ccccc3N2C1=O`?
iPSC survival up: -1; CRFR2-BP antag: -220; beta cell repl: -1; Cardio protect: 27; CRFBP-R2 agonist: 217*

How did CCN(CC)Cc1cc(O)c(CN(CC)CC)cc1O do in these assays?
iPSC survival up: -1; CRFR2-BP antag: -7; Cardio protect: 55*; UCH37 DUB inh: 5; CRFBP-R2 agonist: 8

What do the screens show for `CCN1CCN(c2nc3ccccc3nc2C(C#N)C(=O)OC2CCCCC2)CC1` (stereo unspecified)?
iPSC survival up: 0; CRFR2-BP antag: -17; Cardio protect: 12; UCH37 DUB inh: 1; CRFBP-R2 agonist: 1

How did C(/C=C/c1ccco1)=Nn1cnnc1 do in these assays?
UCH37 DUB inh: 15

Results for CC(=NNC(=O)c1ccn(C)n1)c1ccc(NC(=O)C2CCCC2)cc1 ?
UCH37 DUB inh: 1

What do the screens show for `C/C(C=NNC(=O)c1ccc2nc(C)[nH]c2c1)=C\c1ccccc1`?
UCH37 DUB inh: 7

What do the screens show for `CCCCCC(=O)ON=C(C)c1ccn(S(=O)(=O)c2ccccc2)c1`?
UCH37 DUB inh: 7

How did CC(=NO)C(CN(C)C)=NO do in these assays?
UCH37 DUB inh: 1

What do the screens show for `O=C(COC(=O)c1cc2ccccc2cc1O)NC1CCCCC1`?
iPSC survival up: 0; CRFR2-BP antag: 87*; beta cell repl: -1; Cardio protect: -15; UCH37 DUB inh: 0; CRFBP-R2 agonist: -1
